# Laboratory results from ChEMBL document CHEMBL1157607, “Piracetam defines a new binding site for allosteric modulators of alpha-amino-3-hydroxy-5-methyl-4-isoxazole-propionic acid (AMPA) receptors” (J Med Chem, 2010).
# Calls of active or inactive are those of the source. The calls are words filed in the database; no cut-off is given here.
# Columns and labels:
# [1] = Binding affinity to subsite B/B' and subsite C/C' in S1S2 domain of GluA2 receptor expressed in Escherichia coli by crystallography
# Summary of the method: (§1)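 GluA2 S1S2 domain (flip form via N754S, GluA2i) expressed in E. coli Origami B (DE3) cells, IPTG 0.5 mM final at 20°C for 20 h. Purified by Ni-NTA, sizing and ion exchange with glutamate in all buffers. Protein at 0.3 mM with 10 mM glutamate, ligand 5 mM final. Co-crystals grown by hanging drop at 4°C against 16–18% PEG 8K, 0.1 M sodium cacodylate, 0.1–0.15 M zinc acetate, pH 6.5.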
# [2] = Binding affinity to subsite A in S1S2 domain of GluA2 receptor expressed in Escherichia coli by crystallography; summary of the method: as §1
# [3] = Binding affinity to subsite C/C' in S1S2 domain of GluA2 receptor expressed in Escherichia coli by crystallography; summary of the method: as §1
SMILES,Activity [1],Activity [2],Activity [3]
NS(=O)(=O)c1cc2c(cc1Cl)NC(C1CC3C=CC1C3)NS2(=O)=O (stereo not given),Active,,
NS(=O)(=O)c1cc2c(cc1Cl)NC(C(Cl)Cl)NS2(=O)=O (stereo not given),Active,,
COc1ccc(C(=O)N2CCCC2=O)cc1,Active,Active,
NS(=O)(=O)c1cc2c(cc1Cl)NCNS2(=O)=O,,,Active
NS(=O)(=O)c1cc2c(cc1C(F)(F)F)NCNS2(=O)=O,,,Active
CC1Nc2ccc(Cl)cc2S(=O)(=O)N1 (stereo not given),,,Active
C=CCSCC1Nc2cc(Cl)c(S(N)(=O)=O)cc2S(=O)(=O)N1 (stereo not given),Active,,
O=C1c2cc3c(cc2OC2CCCN12)OCCO3 (stereo not given),Active,Active,
